PubChem BioAssay
A number with no mark means an inactive call.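 Rule for the calls: active = growth inhibition above 25% in both replicates, a cutoff set 3 SD above the mean; inconclusive = above 25% in only one replicate; inactive = the rest.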

Test: OD615 S. cerevisiae growth inhibition, permissive medium, pilot counter-assay, permissive growth control for S. cerevisiae lifespan shortening project (AID 705)
Settings: OD615, 24 h, at 10 µM, active compounds read high
Method in brief: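 System: engineered DeaD yeast; Medium: permissive raffinose/galactose medium; Compound dosing: 10 µM single dose, 0.25% DMSO; Incubation: 4 h cell pre-growth, 24 h exposure at 30 °C; Technique: OD at 615 nm; Evaluation: growth inhibition from lowered OD615 after 24 h.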

In order of falling growth inhibition:
1. CCOC(=O)c1ccc(NC(=O)C2C3C=CC(C3)C2C(=O)O)cc1 (stereo not given)  5.27%
2. CCOC(=O)c1sc(NC(=O)COC(=O)c2ccco2)nc1C  4.37%
3. COc1ccc(OC)c(NC(=O)Cn2cnc3c(cnn3-c3ccccc3)c2=O)c1  3.69%
4. CCOC(=O)C1CCCN(C(=O)Cn2nc(Cc3cccnc3)c3ccccc3c2=O)C1 (stereo not given)  3.18%
5. CC(=O)c1c(C)cc(C)c(CSc2nc(C)cc(=O)[nH]2)c1C  2.49%
6. CCOC(=O)N1CCC(NC(=O)c2cc3ccccn3n2)CC1  1.83%
7. CC(C)Sc1nnc(Cn2c(=O)sc3ccccc32)n1-c1ccccc1  1.75%
8. Cc1onc(-c2ccccc2Cl)c1C(=O)Nc1ccc(S(=O)(=O)N2CCCC2)cc1  0.03%
9. CC1CCCCC1NC(=O)CCS(=O)(=O)c1cccc2nonc12 (stereo not given)  -0.105%
10. COCCCNC(=O)c1cc2c(-c3ccc(Cl)cc3)nn(C)c2s1  -0.14%
11. CCOC(=O)N1CCC(N2CC34C=CC(O3)C(C(=O)Nc3ccc(C)cc3)C4C2=O)CC1 (stereo not given)  -0.385%
12. COc1ccccc1NC1C=CS(=O)(=O)C1 (stereo not given)  -1.03%
13. O=C(CN1CCN(c2ncccn2)CC1)N1CCN(C(c2ccccc2)c2ccccc2)CC1  -1.1%
14. CC1(C)Cc2c(sc3c2c(=N)n(Cc2ccco2)c(=O)n3Cc2ccc(Cl)cc2)CO1  -1.16%
15. Cc1ccc(N(C)C(=O)N2CCN(S(=O)(=O)c3ccc(C)cc3)CC2)cc1  -1.22%
16. Cc1ccc(C2=[N+]([O-])C3(CCCCC/C3=N\O)N(O)C2(C)C)o1 (stereo not given)  -1.35%
17. CCN(CC)C(=O)CCCOc1ccc(Cl)cc1Cl  -2.5%
18. CCC(CC)C(=O)Nc1cc(=O)n(C)c(=O)n1C  -3.07%
19. CCOC(=O)C1CCCN(C(=O)Cn2nc(CC)n3c(cc4sccc43)c2=O)C1 (stereo not given)  -3.41%
20. CNc1nc(C)nc(-c2ccccc2O)n1  -3.62%
21. CCCc1cc(C(=O)Nc2cc(OC)c(Cl)cc2OC)no1  -4.69%
22. COc1ccccc1CNC(=O)c1cnc2sccn2c1=O  -5.31%
23. CSc1nnc(NC(=O)c2cc3ccccc3oc2=O)s1  -6.82%
24. Cc1ccc(C)c(NC(=O)CS(=O)(=O)c2cn(C)c3ccccc23)c1  -7.22%
25. O=C(CSc1cn(Cc2ccccc2)c2ccccc12)Nc1nccs1  -7.55%
26. O=C(O)c1ccc(Cl)c2c1C1C=CCC1C(c1ccccn1)N2 (stereo not given)  -7.86%
27. CCN1C(=O)c2ccccc2S(=O)c2ccc(C(=O)NCCCN3CCCC3=O)cc21 (stereo not given)  -7.88%
28. CCOc1ccccc1N1C(=O)c2cccnc2C1=O  -9.2%
29. O=C(NCC(c1ccc(F)cc1)N1CCOCC1)c1ccc(Br)o1 (stereo not given)  -9.34%
30. O=C(NCCSCc1ccco1)c1ccc(CN2CCOCC2)cc1  -10.4%
31. CCCCCOC(=O)NCC(O)c1ccccc1 (stereo not given)  -12.5%
32. COc1ccc(NC(=O)C2CCCN(S(=O)(=O)c3cccc4cccnc34)C2)cc1 (stereo not given)  -12.6%
33. Cn1c2c(c(=O)n(C)c1=O)C1c3ccccc3OCC1C(C)(C)O2 (stereo not given)  -15.4%
34. COc1ccc(NC(=O)c2c(-c3ccccc3)noc2C)c(OC)c1  -16%
35. CCCCOC(=O)Nc1ccccc1C(N)=O  -16.1%
36. COc1ccc(C2C(C(=O)NCc3cccnc3)c3ccccc3C(=O)N2C)cc1OC (stereo not given)  -16.2%
37. O=P(O)(CCc1ccccn1)CN1CCOCC1  -17.5%
38. CCCCN(C)C(=O)C(Cc1ccccc1)NS(=O)(=O)c1ccc2c(c1)CCC(=O)N2 (stereo not given)  -18.6%
39. Cc1csc(C(C#N)C(=O)c2cc3ccccc3o2)n1 (stereo not given)  -21.6%
40. CN(C)CCNC(=O)c1cc2cc(Br)ccc2oc1=O  -22.2%
